# Measured values pooled from the literature.
# Each line is one published result; the experiments were not run side by side.
# BAZ2B bromodomain: Bromodomain adjacent to zinc finger domain protein 2B, bromodomain (BAZ2B, Homo sapiens, UniProt Q9UIF8)
# DRD1: D(1A) dopamine receptor (DRD1, Homo sapiens, UniProt P21728)
# PTGS1: Prostaglandin G/H synthase 1 (PTGS1, Ovis aries, UniProt P05979)
# TAF1 BD2: Transcription initiation factor TFIID subunit 1, BD2 (TAF1, Homo sapiens, UniProt P21675)
# MARK1: Serine/threonine-protein kinase MARK1 (MARK1, Homo sapiens, UniProt Q9P0L2)
# SIRT3: NAD-dependent protein deacetylase sirtuin-3, mitochondrial (SIRT3, Homo sapiens, UniProt Q9NTG7)
target,observed,mode,technique,concentration,measurement,value,SMILES
"Ephrin type-A receptor 3 (EPHA3, Homo sapiens, UniProt P29320)",enzyme activity,inhibitor,FRET,0.1 µM,inhibition,-6%,CN(C)C1CCN(CC#Cc2nn(C3CCCC3)c3nc(NCc4ccccc4)ncc23)C1 (stereo not shown)
BAZ2B bromodomain,thermal stability,,DSF,10 µM,ΔTm,0.21 °C,C[S+]([O-])c1ccc(-c2nc(-c3ccncc3)c(-c3ccc(F)cc3)[nH]2)cc1 (stereo not shown)
DRD1,cell-free assay,,,10 µM,inhibition,-7.2%,COc1cc(NC(C)=O)c(Cl)cc1C(=O)Nc1nccs1
PTGS1,enzyme activity,inhibitor,,,kinact,0.000417 s⁻¹,C#CCNC(=O)c1ccccc1SC(C)=O
"Serine/threonine-protein kinase MRCK alpha (CDC42BPA, Homo sapiens, UniProt Q5VT25)",enzyme activity,inhibitor,,0.1 µM,remaining activity,66%,CCCOc1ccc(OC)c(F)c1C(=O)c1ccc(C(=O)N[C@@H]2CNC[C@H]2NC(=O)c2ccc3[nH]ncc3c2)cc1
TAF1 BD2,thermal stability,,DSF,10 µM,ΔTm,-0.06 °C,Oc1ccc(-c2nc(-c3ccncc3)c(-c3ccc(F)cc3)[nH]2)cc1
MARK1,enzyme activity,inhibitor,radiometric,1 µM,remaining activity,79%,Cc1nn(CC(F)(F)F)cc1Nc1ncc(C2CC2)c(NCCCNC(=O)C2CCC2)n1
PTGS1,enzyme activity,inhibitor,mass spectrometry,,kinact,0.0367 s⁻¹,CCCCC#CCNC(=O)c1ccccc1SC(C)=O
DRD1,cell-free assay,,,10 µM,inhibition,21.2%,Oc1cccc(Nc2nc(-c3ccc(F)cc3F)cs2)c1
PTGS1,enzyme activity,inhibitor,,,kinact,0.00035 s⁻¹,CCCCCCNC(=O)c1ccccc1SC(C)=O
"Transcription initiation factor TFIID subunit 1-like (TAF1L, Homo sapiens, UniProt Q8IZX4)",enzyme activity,inhibitor,,1 µM,remaining activity,96%,COc1cc(Cl)c(C(=O)N[C@@H](CN[C@H]2CC[C@@H](N)CC2)Cc2ccc(C#N)cc2)cc1-c1ccc(CN[C@H](C)c2ccc(C)cc2)o1
SIRT3,enzyme activity,inhibitor,fluorescence,200 µM,inhibition,2.4%,CCCCCC1CC(=O)c2cc(C)cc(C)c2O1 (stereo not shown)
MARK1,enzyme activity,inhibitor,radiometric,1 µM,remaining activity,102%,NS(=O)(=O)c1ccc(CNc2ccnc(Nc3cccc(CN4CCOCC4)c3)n2)cc1
TAF1 BD2,thermal stability,,DSF,10 µM,ΔTm,0.28 °C,Cc1cnc(Nc2ccc(OCCN3CCCC3)cc2)nc1Nc1cccc(S(=O)(=O)NC(C)(C)C)c1
SIRT3,enzyme activity,inhibitor,,100 µM,inhibition,16%,CCOCCOCCOCCNC(=S)NCCCC[C@H](NS(C)(=O)=O)C(=O)N[C@@H](C)C(=O)N[C@@H](CCCNC(=N)N)C(N)=O
MARK1,enzyme activity,inhibitor,radiometric,1 µM,remaining activity,108%,Cc1nn(CC(F)(F)F)cc1Nc1nccc(NCCCNC(=O)C2CCC2)n1
SIRT3,enzyme activity,inhibitor,fluorescence,200 µM,inhibition,4.5%,CCCCCc1cc(=O)c2cc(Cl)cc(Br)c2o1
"Transcription initiation factor TFIID subunit 1-like, BD2 (TAF1L, Homo sapiens, UniProt Q8IZX4)",binding,,competition with immobilised ligand,1 µM,remaining binding,77%,NS(=O)(=O)c1ccc(Nc2nc(-c3ccc(F)cc3)c3ccccc3n2)cc1
BAZ2B bromodomain,thermal stability,,DSF,10 µM,ΔTm,0.6 °C,Cc1cc2c(cc1N1C(=O)c3cccc4c(Cl)ccc(c34)C1=O)n(C)c(=O)n2C
